From PubChem BioAssay come the findings set out here.

Active and inactive are the calls of the source.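 The calls were made as follows, unless noted: active = NADPH fluorescence slope more negative than the mean of all samples by about 3 SD, 99.7% confidence; inactive = the rest.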

Experiment [1] in a line: inhibitors of TNFa-induced NFkB p65 translocation, primary screen, imaging, HUVEC, MLSMR starter and 10KST1 sets (AID 438;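 active = inhibition above 20% together with a positive visual image hit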;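 also: compound added about 3h40 before a 20 min TNFalpha stimulation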;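 as to inhibition: signal is the nuclear over cytoplasmic p65 intensity ratio per well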). The settings on record: HUVEC TNFa-induced p65 nuclear translocation; cell count: measured here: nuclei count (cytotoxicity indicator), at 2.08 µM; inhibition: at 2 µM, stronger effect = higher value, 0% TNFa-plus-vehicle, 100% no-TNFa wells.
The nature of experiment [2]: inhibitors of E-selectin induction by TNFa, primary screen, imaging, HUVEC, immunofluorescence, MLSMR starter and 10KST1 sets (AID 487;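 active = visually confirmed hit in the image check and inhibition above 20%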;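 as to inhibition: signal is fraction of cell area covered by stained E-selectin grains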;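 as to nuclei count: 100% = median nuclei count of all wells on the same plate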). The settings on record: HUVEC TNFalpha-induced E-selectin immunofluorescence imaging, at 2 µM; inhibition: stronger effect = higher value; nuclei count: measured here: cell number, toxicity.
Experiment [3] is described as follows: DUSP6 inhibitors restoring Erk phosphorylation by chemical complementation, primary imaging in DUSP6-transfected HeLa (AID 609;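 active = compounds giving at least 50% inhibition in the cell-based MKP-3 phosphatase rescue imaging test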;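 as to inhibition: phospho-Erk level distribution per well compared with pooled transfected vehicle control wells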). The settings on record: HeLa MKP-3 transfected, phospho-Erk imaging KS statistic, at 10 µM, cells stimulated with TPA for 15 min.
Experiment [4] addresses Dual specificity protein phosphatase 6 (Homo sapiens) (UniProt Q16828). The description is as above. The following applies: HeLa MKP-3 transfected, phospho-Erk imaging KS statistic; at 10 µM; stronger effect = higher value; cells stimulated with TPA for 15 min.
Experiment [5] has as its target Voltage-gated potassium channel subunit beta-2 (Rattus norvegicus) (UniProt P62483). Briefly: KvBeta enzyme negative modulators, primary screen, biochemical, NADPH fluorescence (AID 622;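 active = fluorescence slope higher than the sample average by over 3 SD, cut at about -0.22 in these data, passing the limit was not always enough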;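 also: slope of raw intensity against log time taken from 70 to 1610 s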). The settings on record: recombinant KvBeta, 4-cyanobenzaldehyde reduction, at 10 µM, stronger effect = higher value.
Experiment [6] has the same target. Briefly: KvBeta positive modulators, primary screen, biochemical, NADPH fluorescence (AID 623).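 Also: fluorescence intensity change per second fitted from 20 to 320 s.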 The settings on record: Recombinant KvBeta, NADPH fluorescence decrease slope, 10 min; at 10 µM; stronger effect = lower value.
Experiment [7] addresses Alpha-2C adrenergic receptor (Homo sapiens) (UniProt P18825). Briefly: modulators of alpha2C/GIRK thallium flux, primary screen, cell-based, HEK293 alpha2C/GIRK1/2 (AID 624;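 active = fluorescence slope after compound addition differing from the mean of all screened samples at 99.7% confidence, in either direction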;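 also: slope of fluorescence ratio to pre-addition baseline per second over 15 to 24 s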). The following applies: thallium flux BTC fluorescence, at 10 µM, actives lie on both sides.
The nature of experiment [8]: inhibitors of larval lipid processing in zebrafish, primary screen, whole organism, PED6 fluorescence, gall bladder and intestine (AID 686;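 active = a full or partial loss of lipid-probe fluorescence in the fish gall bladder, intestine or both, judged by eye; inactive = no fluorescence loss, or compound toxic to the fish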;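 also: signal comes from phospholipase A2 cleavage of quenched PED6 carried via bile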). The following applies: Zebrafish larvae PED6 lipid processing, fluorescence scoring; screened at 20 µM (by protocol). The gist of the method: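 Doses: 20 µM single dose. Test system: live zebrafish larvae aged 5-7 days, whole organism. Quantity: five larvae per well. Measured by: By-eye fluorescence microscopy. Reagent: ingested quenched lipid PED6 at 100 nM. Read-out: visual per-well fluorescence inhibition score. Times: overnight exposure of larvae to compound plus PED6.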

A short description of experiment [9]: inhibitors of Chlamydomonas gravitaxis, primary screen, whole organism, Chlamydomonas reinhardtii, WT vs cilia-less mutant, absorbance, 96-well (AID 463189;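 active = inhibition at or above 50% relative to wild type and mutant plate controls; inactive = inhibition below 50%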;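 also: 0% = wild type cc124 cells in DMSO and 100% = ciliumless bld1 mutant cells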). The settings on record: OD600 absorbance, 2 days, at 10 µM, stronger effect = higher value.
[10] abbreviates: measured here: cell density z-score.
[11] abbreviates: measured here: nuclear c-Myc green intensity z-score.
Setting [12] is: measured here: nuclear pErk red intensity z-score, stronger effect = higher value.

Dual specificity protein phosphatase 6 (Homo sapiens), sequence (Q16828 whole entry, looked up): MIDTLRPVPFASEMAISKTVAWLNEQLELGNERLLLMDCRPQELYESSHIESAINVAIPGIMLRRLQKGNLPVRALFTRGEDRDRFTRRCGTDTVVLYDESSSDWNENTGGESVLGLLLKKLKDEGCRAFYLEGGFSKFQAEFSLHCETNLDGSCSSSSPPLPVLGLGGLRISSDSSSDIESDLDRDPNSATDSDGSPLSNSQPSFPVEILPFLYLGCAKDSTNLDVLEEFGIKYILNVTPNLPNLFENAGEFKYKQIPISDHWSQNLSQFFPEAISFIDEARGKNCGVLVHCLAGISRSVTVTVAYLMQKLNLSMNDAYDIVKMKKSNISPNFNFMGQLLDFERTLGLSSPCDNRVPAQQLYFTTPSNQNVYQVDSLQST
Voltage-gated potassium channel subunit beta-2 (Rattus norvegicus), sequence (P62483 whole entry, looked up): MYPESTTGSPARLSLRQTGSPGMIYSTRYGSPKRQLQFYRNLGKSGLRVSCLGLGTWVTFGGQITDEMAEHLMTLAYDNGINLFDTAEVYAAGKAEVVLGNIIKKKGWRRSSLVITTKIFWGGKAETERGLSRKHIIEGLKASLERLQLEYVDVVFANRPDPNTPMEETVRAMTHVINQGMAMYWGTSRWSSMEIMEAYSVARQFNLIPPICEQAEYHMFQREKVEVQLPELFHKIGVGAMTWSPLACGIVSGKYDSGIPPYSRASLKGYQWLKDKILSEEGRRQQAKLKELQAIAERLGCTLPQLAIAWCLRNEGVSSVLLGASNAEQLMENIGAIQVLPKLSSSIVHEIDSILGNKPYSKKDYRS
Alpha-2C adrenergic receptor (Homo sapiens), sequence (P18825 whole entry, looked up): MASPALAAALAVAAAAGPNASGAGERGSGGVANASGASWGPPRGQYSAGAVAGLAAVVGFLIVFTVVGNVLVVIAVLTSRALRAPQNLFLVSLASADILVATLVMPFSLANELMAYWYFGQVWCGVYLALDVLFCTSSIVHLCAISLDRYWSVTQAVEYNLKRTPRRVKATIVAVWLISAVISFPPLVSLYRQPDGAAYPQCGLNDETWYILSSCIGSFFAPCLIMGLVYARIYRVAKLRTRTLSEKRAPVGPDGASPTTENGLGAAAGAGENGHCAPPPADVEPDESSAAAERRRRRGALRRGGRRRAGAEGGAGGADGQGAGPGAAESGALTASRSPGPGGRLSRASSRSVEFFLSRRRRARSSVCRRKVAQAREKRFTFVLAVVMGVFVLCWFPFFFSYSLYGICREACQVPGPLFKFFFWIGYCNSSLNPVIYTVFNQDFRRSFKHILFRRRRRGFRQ

The inhibition is the change of the read-out against control, counted positive when it falls. In the case of `CCOC(=O)c1[nH]c2cc3c(cc2c1NC(=O)CN1CCCCC1C)OCO3` (stereo unspecified), the cell count in experiment [1] turned out to be 588. For the same molecule, the inhibition in experiment [1] is -1.8% (inactive); in experiment [2] it was 46.2% (inactive); in [4], -10.5% (inactive); in experiment [9], -2.82% (inactive). Besides, the nuclei count in [2] was determined as 167%. Besides, the z-score is 0.894 in experiment [3] (setting [10]), -1.11 in [3] (setting [11]) and -0.403 in [3] (setting [12]). Besides, the fluorescence slope in experiment [5] is -0.229 (inactive). Besides, the NADPH fluorescence slope in experiment [6] is -2e-05 (inactive). For the same molecule, in [7], the slope was 0.00474 (inactive). Further, the molecule was called inactive in experiment [8].
As to `Cc1ccc(S(=O)(=O)/C(C#N)=C/c2c(N3CCN(C)CC3)nc3c(C)cccn3c2=O)cc1`, in experiment [1], the cell count is 485. For the same molecule, the inhibition is 3.3% (inactive) in [1], 20% (inactive) in [2], 20.3% (inactive) in [4] and -7.2% (inactive) in experiment [9]. In [2], this molecule came in with a nuclei count of 160%. In addition, the results for the z-score in experiment [3] (setting [10]), in [3] (setting [11]) and in experiment [3] (setting [12]) were -0.459, 0.434 and 1.14, respectively. Besides, in experiment [5], the fluorescence slope is -0.382 (inactive). Besides, the NADPH fluorescence slope in [6] is -4.1e-05 (inactive). Further, the slope in experiment [7] is 0.00164 (active). Further, the molecule was classed as inactive in [8].
As to `CCOC(=O)C1CCN(c2nc3ccccc3nc2C(C#N)C(=O)NCCc2ccccc2)CC1` (stereo unspecified), in experiment [1], the cell count turned out to be 441. Moreover, the inhibition in experiment [1] was 3.4% (inactive); in experiment [2], -167% (inactive); in experiment [4], 13.2% (inactive); in [9], 13.3% (inactive). Besides, the nuclei count in experiment [2] was found to be 184%. Besides, the z-score in [3] (setting [10]) is 0.0297; in [3] (setting [11]) it was 0.625; in [3] (setting [12]), -0.588. Further, the fluorescence slope in [5] is -0.426 (inactive). Also, the NADPH fluorescence slope in experiment [6] was -6.6e-05 (inactive). For the same molecule, the slope in experiment [7] is 0.00158 (inactive). Moreover, the molecule was called inactive in experiment [8].
Turning to `COC(=O)Cn1cc(C(=O)OC)cc(Br)c1=O`, in experiment [1], the cell count was determined as 507. The inhibition in experiment [1] was -0.8% (inactive); in experiment [2] it was -135% (inactive); in experiment [4], -8.76% (inactive); in experiment [9], -6.78% (inactive). In experiment [2], the nuclei count came out at 136%. For the same molecule, the z-score in [3] (setting [10]) was determined as 0.966; in experiment [3] (setting [11]) it was 0.177; in experiment [3] (setting [12]), 0.211. The fluorescence slope in experiment [5] is -0.539 (inactive). In experiment [6], the NADPH fluorescence slope is -3.3e-05 (inactive). Further, the slope in experiment [7] is 0.00509 (inactive). Besides, the result in experiment [8] was inactive.
`CC(C)(C)n1nnc(CCc2nnn(C(C)(C)C)n2)n1`: the cell count in [1] came out at 276. Also, the inhibition in [1] is -17.8% (inactive); in experiment [2], -32.2% (inactive); in [4], 10.5% (inactive); in experiment [9], -11.8% (inactive). In experiment [2], this molecule came in with a nuclei count of 104%. Besides, the z-score was 0.0896 in experiment [3] (setting [10]), 1.07 in [3] (setting [11]) and -0.74 in experiment [3] (setting [12]). Besides, the fluorescence slope in experiment [5] is -0.44 (inactive). The NADPH fluorescence slope in [6] was -0.000126 (inactive). Moreover, in [7], the slope was 0.00595 (inactive). Moreover, in [8], the result was inactive.
Turning to `COCCOCCOCCC(=O)NC1CC2CCC1(C)C2(C)C` (stereo unspecified), the cell count in experiment [1] worked out at 580. In addition, the inhibition in [1] is -10.5% (inactive); in experiment [2], 32.9% (inactive); in experiment [4], 6.51% (inactive); in [9] it was 13.6% (inactive). This molecule also came in with a nuclei count in experiment [2] of 158%. Also, the values for the z-score in [3] (setting [10]), in experiment [3] (setting [11]) and in experiment [3] (setting [12]) were 0.451, -0.414 and -0.476, respectively. Further, the fluorescence slope in experiment [5] was -0.459 (inactive). Further, the NADPH fluorescence slope in experiment [6] is -1.1e-05 (inactive). Also, the slope in [7] was 0.00758 (inactive). The molecule was classed as inactive in [8].
For `CC(=O)c1cc2c(=O)c3ccccc3oc2nc1C`, the cell count in experiment [1] came to 564. In addition, the inhibition in experiment [1] was -7.4% (inactive); in experiment [2] it was 19.7% (inactive); in experiment [4], 26.5% (inactive); in experiment [9] it was 46.5% (inactive). In addition, the nuclei count in experiment [2] came to 151%. Further, the z-score was 0.231 in experiment [3] (setting [10]), 1.31 in [3] (setting [11]) and -0.249 in experiment [3] (setting [12]). The fluorescence slope in experiment [5] is -0.525 (inactive). Moreover, in experiment [6], the NADPH fluorescence slope is -4.9e-05 (inactive). For the same molecule, the slope in experiment [7] was 0.00444 (inactive). Moreover, the call in experiment [8] was inactive.
